Assay outcomes: PubChem BioAssay, Johns Hopkins Ion Channel Center
TRPC4 block: TRPC4 (mouse) channel inhibition | HEK293 TRPC4beta/mu-opioid, DAMGO-evoked Fluo4 calcium flux; active compounds read low | 300,000 tested, 0.39% active | Q9QUQ5 | B-score at 10 µM;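 active means B-score over 3 SD under the library average, no early fluorescence shift, positive overall ratio signal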
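Test system – stable TRPC4beta/mu-opioid receptor HEK293 cells · Probe or stimulus – DAMGO, a submaximal dose followed by a maximal one · Dosing – one concentration per compound · Signal – Fluo4 calcium fluorescence by kinetic imaging, 5 s 1 Hz baseline · Evaluation – per-well B score of integrated baseline-normalized Fluo4 ratio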
TRPC6 activator: activators of mouse TRPC6 channel; Q61143; HEK293-TRPC6 membrane potential dye fluorescence; active compounds read high; B-score at 10 µM; 310,000 tested, 0.13% active; AID 2550;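 active means B-score of the integrated fluorescence ratio above library mean plus 3 SD, and starting fluorescence ratio within library mean plus 5 SD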;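 further: higher score means more depolarization so channel activation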
TRPC4 act: activators of mouse TRPC4 channel; HEK293 TRPC4beta/mu-opioid, Fluo4 calcium fluorescence; active compounds read high; AID 2237; 310,000 tested, 0.49% active; B-score at 10 µM; Q9QUQ5;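 active means B-score above 5 SD of library B-scores, and initial fluorescence ratio not above library mean plus 5 SD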;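 further: positive B-score marks a calcium rise read as TRPC4 activation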
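Incubation: 45 min room-temperature Fluo4 loading, 110 s read / System: HEK293 cells stably co-expressing mouse TRPC4beta and mu-opioid receptor / Signal: Fluo4 fluorescence, kinetic / Control set: buffer (low) and maximal DAMGO (high) / Measure: integrated baseline-normalised fluorescence ratio, converted to per-well B score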
TRPC4 potent: TRPC4 (mouse) allosteric potentiation; B-score at 10 µM; 310,000 tested, 0.42% active; Q9QUQ5; HEK293 TRPC4beta/mu-opioid, DAMGO EC20, Fluo-4 Ca2+ flux; active compounds read high; AID 2227;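 active means B-score of calcium response area above 5 SD of library B-scores, with initial fluorescence ratio within 5 SD of library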;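 further: B-score of integrated fluorescence ratio over time as area under calcium response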
TRPC6 inh: mouse TRPC6 channel inhibition. Q61143. HEK293-TRPC6, membrane potential dye, ACh-evoked depolarization; active compounds read low. B-score at 10 µM. 310,000 tested, 1.1% active;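 active means B-score under library mean minus 3 SD, initial fluorescence not abnormally high, positive integrated signal ratio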;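 further: B-score derived from integrated fluorescence ratio over the kinetic read; more negative B-score means stronger inhibition of depolarization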
HEK293 TRPC6 ctr: checks TRPC6 modulator effects in parental HEK293 cells; membrane potential signal change, % at 10 µM; shares compounds with TRPC6 inh; AID 488924; 2,400 tested, 51% active; membrane potential dye fluorescence;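 active means membrane potential signal moves up or down beyond 5 SD from buffer-only wells, on both duplicate plates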
HEK293 MPD ctr 2: second check of TRPC6 modulator effects in parental HEK293 cells | shares compounds with TRPC6 inh | membrane potential dye fluorescence; after compound, maximal acetylcholine stimulation | inhibition, % at 10 µM | 2,400 tested, 14% active;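 active means membrane potential signal drops by more than 5 SD from the mean control signal, in both duplicate plates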;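 further: plate controls were acetylcholine ECmax control wells for no effect and buffer only wells for full effect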
TRPC4/MOR mod: selectivity of TRPC6 modulators against mouse TRPC4; shares compounds with TRPC6 inh; HEK293 TRPC4/mu-opioid, membrane potential fluorescence; percent change from control (negative = decrease, positive = increase), % at 10 µM; 2,400 tested, 69% active; AID 488927;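 active means membrane potential signal moved up or down beyond 5 SD of buffer control wells, in both duplicate plates, actives on both sides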;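 further: plate controls were assay buffer wells for no effect and DAMGO maximal-effect wells for full effect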
TRPC4/MOR inh 2: second selectivity test of TRPC6 modulators against mouse TRPC4 | shares compounds with TRPC6 inh | HEK293 TRPC4/mu-opioid, membrane potential dye fluorescence; stimulated with maximal-effect DAMGO | inhibition, % at 10 µM | 2,400 tested, 55% active;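 active means drop in membrane potential signal beyond 5 SD of the control wells in both duplicate plates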;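 further: TRPC4 counter screen for TRPC6 hits run under conditions tuned for TRPC6 not TRPC4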
TRPC6 inh conf: confirmation of mouse TRPC6 inhibitors | inhibition, % at 10 µM | HEK293-TRPC6, membrane potential dye, ACh-evoked depolarization | 3,300 tested, 43% active | shares compounds with TRPC6 inh;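 active means fluorescence ratio falls more than 5 SD below the full-stimulation control mean, in both duplicate runs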;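 further: integrated fluorescence ratio of peak minus minimum over baseline after agonist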
TRPC6 act confirm: confirmation of mouse TRPC6 activators; 2,800 tested, 11% active; HEK293-TRPC6 membrane potential dye fluorescence, FDSS; shares compounds with TRPC6 inh; activation, % at 10 µM;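 active means ratio signal rise beyond 5 SD above unstimulated control wells' mean, seen in both duplicate runs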;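 further: plate controls were buffer EC0 wells for no effect and acetylcholine ECmax response for full effect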
* = called active by the depositor; i = inactive; . = no result given. In the library only some 2.3% were active in any assay of this set; here they are far more common.

SMILES	TRPC4 block	TRPC6 activator	TRPC4 act	TRPC4 potent	TRPC6 inh	HEK293 TRPC6 ctr	HEK293 MPD ctr 2	TRPC4/MOR mod	TRPC4/MOR inh 2	TRPC6 inh conf	TRPC6 act confirm
COc1cc2c(cc1OC)-c1c(OC)c(OC)cc3c1[C@H](C2)[N+](C)(C)CC3	i	i	i	i	-8.59*	-404.5%*	63.0%*	-69.0%*	63.5%*	59.5%*	i
CCN1C[C@]2(COC)CC[C@H](O)[C@@]34C5C[C@@H]6[C@@H](OC)C[C@@](O)(C5[C@H]6O)[C@](O)([C@@H](OC)C23)[C@@H]14 (stereo not given in full)	i	i	i	i	i	.	.	.	.	.	.
CCN(CC)P(=S)(c1c(C)nc2ccccn12)c1c(C)nc2ccccn12	i	i	i	i	i	.	.	.	.	.	.
COc1cccc(CNCCc2ccccc2)c1OC	i	i	i	i	i	.	.	.	.	.	.
CCCCn1c(O)c(C=Nc2c(C)n(C)n(-c3ccccc3)c2=O)c(=O)[nH]c1=O	i	i	i	i	i	.	.	.	.	.	.
CCCCn1c(C)c(C(=O)OCC)c2c(CN3CCOCC3)c(O)ccc21	i	i	i	i	-5.26*	-88.5%*	i	-12.5%*	66.5%*	62.5%*	i
C[N+]1(C)[C@@H]2CC[C@H]1CC(OC(=O)C(c1ccccc1)c1ccccc1)C2 (stereo not given in full)	i	i	i	i	-5.32*	i	91.0%*	i	i	96.0%*	i
Cc1ccc(-c2nc3ccccc3c(=O)n2-c2cccc(C)n2)cc1	i	i	i	i	-6.01*	i	i	i	i	i	i
COc1ccc(OC)c(CNCCc2ccc(OC)c(OC)c2)c1	i	i	i	i	i	.	.	.	.	.	.
CC(C)OCCCNC(=O)c1c(N)n(CC2CCCO2)c2nc3ccccc3nc12 (stereo not given)	i	i	i	i	-5.04*	124.5%*	i	23.0%*	i	i	.
CC(C)COc1ccc(Cc2c(O)[nH]c(=S)[nH]c2=O)cc1	i	i	i	i	i	.	.	.	.	.	.
Cc1ccc(S(=O)(=O)N(C)C)cc1NC(=O)C(C)[N+]12CCN(CC1)CC2 (stereo not given)	i	i	i	i	i	.	.	.	.	.	.
CN1CCC(O)(c2ccc(Cl)cc2)C(C(=O)c2ccc(Cl)cc2)C1 (stereo not given)	i	i	i	i	-5.44*	i	i	i	35.0%*	i	i
N=C1c2ccccc2CN1c1ncccn1	i	i	i	i	-7.28*	i	i	-11.0%*	i	i	i
CC1=C(C(=O)OC(C)C)[C@]2(C(=O)N(CC(N)=O)c3ccccc32)C(C#N)=C(N)O1	i	i	i	i	i	.	.	.	.	.	.
COP(=O)(OC)C(NS(=O)(=O)c1ccccc1)C(Cl)(Cl)Cl (stereo not given)	i	i	i	i	i	.	.	.	.	.	.
O=[N+]([O-])c1ccccc1CNCCc1c[nH]c2ccccc12	i	i	i	i	-5.55*	i	i	i	42.5%*	i	i
Clc1ccc2sc(C3CCNCC3)nc2c1	i	i	187*	i	-6.02*	i	i	47.0%*	52.5%*	i	i
